The compounds below were run on MEF (assay: Cytotoxicity against mouse MEF cells after 72 hrs by MTT assay). Conditions: not given.
Type: ADME, cell-based

| Structure (SMILES) | IC50 |
| --- | --- |
| CCC(C)(C)C(=O)O[C@H]1C[C@@H](C)C=C2C=C[C@H](C)[C@H](CC[C@@H]3C[C@@H](O)CC(=O)O3)[C@H]21 [SIMVASTATIN] | 36700 nM |

These compounds were tested on Hs68 (assay: Cytotoxicity against human HS68 cells after 72 hrs by MTT assay). Conditions: Hs68, 72 h.
Type: ADME, cell-based

| Structure (SMILES) | IC50 |
| --- | --- |
| CCC(C)(C)C(=O)O[C@H]1C[C@@H](C)C=C2C=C[C@H](C)[C@H](CC[C@@H]3C[C@@H](O)CC(=O)O3)[C@H]21 [SIMVASTATIN] | 26400 nM |

Each compound was assayed on A549 (assay: Selectivity index, ratio of IC50 for mouse MEF cells to IC50 for human A549 cells). Conditions: not given.
Type: functional

| Structure (SMILES) | Ratio IC50 |
| --- | --- |
| CCC(C)(C)C(=O)O[C@H]1C[C@@H](C)C=C2C=C[C@H](C)[C@H](CC[C@@H]3C[C@@H](O)CC(=O)O3)[C@H]21 [SIMVASTATIN] | 2.3 |

The compounds below were run on A549 (assay: Cytotoxicity against human A549 cells after 72 hrs by MTT assay). Conditions: A549, 72 h.
Type: functional, cell-based

| Structure (SMILES) | IC50 |
| --- | --- |
| CCC(C)(C)C(=O)O[C@H]1C[C@@H](C)C=C2C=C[C@H](C)[C@H](CC[C@@H]3C[C@@H](O)CC(=O)O3)[C@H]21 [SIMVASTATIN] | 16300 nM |

What follows are compounds tested against T1, 3-hydroxy-3-methylglutaryl-coenzyme A reductase (Homo sapiens, UniProt P04035) (assay: Inhibition of recombinant HMG-CoA reductase (unknown origin) after 10 mins by spectrophotometric analysis). Conditions: not given.
T1 sequence (P04035 whole entry): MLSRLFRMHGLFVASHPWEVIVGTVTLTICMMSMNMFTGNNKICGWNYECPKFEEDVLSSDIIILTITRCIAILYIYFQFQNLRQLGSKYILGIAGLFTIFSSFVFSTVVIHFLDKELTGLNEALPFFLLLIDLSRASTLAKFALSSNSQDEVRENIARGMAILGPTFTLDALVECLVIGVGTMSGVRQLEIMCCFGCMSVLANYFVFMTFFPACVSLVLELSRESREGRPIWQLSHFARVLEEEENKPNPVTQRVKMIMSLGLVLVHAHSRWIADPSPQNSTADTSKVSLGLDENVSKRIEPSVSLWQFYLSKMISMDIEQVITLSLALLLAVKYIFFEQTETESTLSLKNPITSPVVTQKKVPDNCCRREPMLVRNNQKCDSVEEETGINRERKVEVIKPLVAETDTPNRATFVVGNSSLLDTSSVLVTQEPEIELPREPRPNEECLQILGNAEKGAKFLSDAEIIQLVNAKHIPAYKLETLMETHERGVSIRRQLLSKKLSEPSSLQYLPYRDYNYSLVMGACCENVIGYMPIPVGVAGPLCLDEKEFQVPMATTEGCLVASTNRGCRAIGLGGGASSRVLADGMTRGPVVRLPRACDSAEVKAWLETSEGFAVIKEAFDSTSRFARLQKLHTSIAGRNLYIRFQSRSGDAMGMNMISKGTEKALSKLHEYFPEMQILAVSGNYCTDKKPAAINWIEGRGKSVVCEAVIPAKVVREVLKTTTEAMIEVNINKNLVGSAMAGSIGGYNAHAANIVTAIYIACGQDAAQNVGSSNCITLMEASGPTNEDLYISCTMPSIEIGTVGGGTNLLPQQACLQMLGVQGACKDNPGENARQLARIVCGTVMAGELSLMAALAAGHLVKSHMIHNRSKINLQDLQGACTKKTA

| IC50 | Structure (SMILES) |
| --- | --- |
| > 10000 nM | O=C(CCCCCCC(=O)Nc1ccccc1)NO [VORINOSTAT] |

These compounds were tested against T2, Protein deacetylase HDAC6 (Homo sapiens) (UniProt Q9UBN7) (assay: Inhibition of HDAC6 in human A549 cells assessed as increase in tubulin acetylation after 24 hrs by Western blotting analysis). Conditions: not given.
T2 sequence (whole entry): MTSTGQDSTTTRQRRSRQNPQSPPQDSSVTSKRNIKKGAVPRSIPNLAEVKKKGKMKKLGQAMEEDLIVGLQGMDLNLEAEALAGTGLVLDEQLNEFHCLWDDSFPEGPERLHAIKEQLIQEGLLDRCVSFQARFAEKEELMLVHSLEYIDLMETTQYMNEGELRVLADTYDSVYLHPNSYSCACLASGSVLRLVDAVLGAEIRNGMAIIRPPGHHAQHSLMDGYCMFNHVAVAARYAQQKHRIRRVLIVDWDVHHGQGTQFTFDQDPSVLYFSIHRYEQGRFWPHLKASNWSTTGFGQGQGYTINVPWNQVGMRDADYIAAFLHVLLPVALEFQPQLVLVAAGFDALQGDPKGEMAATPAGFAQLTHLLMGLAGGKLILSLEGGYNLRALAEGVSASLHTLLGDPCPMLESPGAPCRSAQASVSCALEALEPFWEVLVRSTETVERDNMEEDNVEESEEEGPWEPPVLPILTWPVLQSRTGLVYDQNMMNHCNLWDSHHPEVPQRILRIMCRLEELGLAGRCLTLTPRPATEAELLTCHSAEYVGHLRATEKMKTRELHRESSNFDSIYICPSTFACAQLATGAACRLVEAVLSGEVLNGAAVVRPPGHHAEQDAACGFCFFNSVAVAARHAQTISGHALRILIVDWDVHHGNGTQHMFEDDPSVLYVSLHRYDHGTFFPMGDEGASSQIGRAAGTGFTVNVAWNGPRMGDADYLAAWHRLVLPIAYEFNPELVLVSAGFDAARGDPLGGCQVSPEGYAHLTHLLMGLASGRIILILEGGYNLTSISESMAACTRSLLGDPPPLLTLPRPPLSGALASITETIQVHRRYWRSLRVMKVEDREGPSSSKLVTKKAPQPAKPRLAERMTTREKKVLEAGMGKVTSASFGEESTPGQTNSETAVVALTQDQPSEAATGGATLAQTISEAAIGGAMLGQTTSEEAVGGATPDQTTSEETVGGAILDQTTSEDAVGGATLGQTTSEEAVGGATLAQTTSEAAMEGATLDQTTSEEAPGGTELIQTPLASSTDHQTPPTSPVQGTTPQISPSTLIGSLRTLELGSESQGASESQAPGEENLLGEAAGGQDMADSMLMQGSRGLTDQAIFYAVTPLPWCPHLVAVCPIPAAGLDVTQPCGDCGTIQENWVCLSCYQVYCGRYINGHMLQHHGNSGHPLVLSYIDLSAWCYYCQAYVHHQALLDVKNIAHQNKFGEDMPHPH
Type: cell-based
Method in brief: (§1)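 A549 cells (DMEM, 10% FBS, penicillin/streptomycin, 5% CO2) exposed to compounds at indicated doses for 24 h. Cells lysed on ice, total lysates run on SDS–PAGE and immunoblotted with antibodies to acetyl-histone H3, acetyl-tubulin and actin. Loading normalised to β-actin.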

| inhibition | Structure (SMILES) |
| --- | --- |
| Dose-dependent effect | C[C@H]1C=C2C=C[C@H](C)[C@H](CC[C@@H]3C[C@@H](O[Si](C)(C)C(C)(C)C)CC(=O)O3)[C@H]2[C@@H](OC(=O)NCc2ccc(-c3cn(CCCCCCC(=O)NO)nn3)cc2)C1 |
| Dose-dependent effect | C[C@H]1C=C2C=C[C@H](C)[C@H](CC[C@@H]3C[C@@H](O[Si](C)(C)C(C)(C)C)CC(=O)O3)[C@H]2[C@@H](OC(=O)Nc2ccc(-c3cn(CCCCCCC(=O)NO)nn3)cc2)C1 |

| Structure (SMILES) | inhibition |
| --- | --- |
| CC(C)c1nc(N(C)S(C)(=O)=O)nc(-c2ccc(F)cc2)c1/C=C/[C@@H](O)C[C@@H](O)CC(=O)NO | Dose-dependent effect |

These compounds were tested against Histone deacetylase (Homo sapiens) (UniProt Q13547+O15379+Q9UBN7+Q92769+Q9UQL6+Q8WUI4+Q9BY41+Q96DB2+P56524+Q9UKV0+Q969S8) (assay: Inhibition of class 1 HDAC in human A549 cells assessed as increase in histone acetylation after 24 hrs by Western blotting analysis). Conditions: not given.
Type: cell-based
Method in brief: as §1

| inhibition | Structure (SMILES) |
| --- | --- |
| Dose-dependent effect | C[C@H]1C=C2C=C[C@H](C)[C@H](CC[C@@H]3C[C@@H](O[Si](C)(C)C(C)(C)C)CC(=O)O3)[C@H]2[C@@H](OC(=O)NCc2ccc(-c3cn(CCCCCCC(=O)NO)nn3)cc2)C1 |
| Dose-dependent effect | C[C@H]1C=C2C=C[C@H](C)[C@H](CC[C@@H]3C[C@@H](O[Si](C)(C)C(C)(C)C)CC(=O)O3)[C@H]2[C@@H](OC(=O)Nc2ccc(-c3cn(CCCCCCC(=O)NO)nn3)cc2)C1 |

| Structure (SMILES) | inhibition |
| --- | --- |
| CC(C)c1nc(N(C)S(C)(=O)=O)nc(-c2ccc(F)cc2)c1/C=C/[C@@H](O)C[C@@H](O)CC(=O)NO | Dose-dependent effect |

The compounds below were run against T3, Protein deacetylase HDAC6 (Homo sapiens, UniProt Q9UBN7) (assay: Inhibition of recombinant HDAC6 (unknown origin) after 10 mins by fluorimetric analysis). Conditions: not given.
T3 sequence (Q9UBN7 whole entry): T2 sequence (whole entry)

| IC50 | Structure (SMILES) |
| --- | --- |
| 34 nM | C[C@H]1C=C2C=C[C@H](C)[C@H](CC[C@@H]3C[C@@H](O[Si](C)(C)C(C)(C)C)CC(=O)O3)[C@H]2[C@@H](OC(=O)NCc2ccc(-c3cn(CCCCCCC(=O)NO)nn3)cc2)C1 |
| 127 nM | C[C@H]1C=C2C=C[C@H](C)[C@H](CC[C@@H]3C[C@@H](O[Si](C)(C)C(C)(C)C)CC(=O)O3)[C@H]2[C@@H](OC(=O)Nc2ccc(-c3cn(CCCCCCC(=O)NO)nn3)cc2)C1 |
| 140 nM | C[C@H]1C=C2C=C[C@H](C)[C@H](CC[C@@H]3C[C@@H](O[Si](C)(C)C(C)(C)C)CC(=O)O3)[C@H]2[C@@H](OC(=O)NCCCCCCC(=O)NO)C1 |

The compounds below were run against T1, 3-hydroxy-3-methylglutaryl-coenzyme A reductase (assay: Inhibition of HMG-CoA reductase in human A549 cells after 5 mins by spectrophotometric analysis). Conditions: not given.

| Structure (SMILES) | IC50 |
| --- | --- |
| CC(C)c1nc(N(C)S(C)(=O)=O)nc(-c2ccc(F)cc2)c1/C=C/[C@@H](O)C[C@@H](O)CC(=O)NO | 14900 nM |

Each compound was assayed against Histone deacetylase 2 (Homo sapiens, UniProt Q92769) (assay: Inhibition of recombinant HDAC2 (unknown origin) after 10 mins by fluorimetric analysis). Conditions: not given.
Sequence of Histone deacetylase 2 (Q92769 whole entry): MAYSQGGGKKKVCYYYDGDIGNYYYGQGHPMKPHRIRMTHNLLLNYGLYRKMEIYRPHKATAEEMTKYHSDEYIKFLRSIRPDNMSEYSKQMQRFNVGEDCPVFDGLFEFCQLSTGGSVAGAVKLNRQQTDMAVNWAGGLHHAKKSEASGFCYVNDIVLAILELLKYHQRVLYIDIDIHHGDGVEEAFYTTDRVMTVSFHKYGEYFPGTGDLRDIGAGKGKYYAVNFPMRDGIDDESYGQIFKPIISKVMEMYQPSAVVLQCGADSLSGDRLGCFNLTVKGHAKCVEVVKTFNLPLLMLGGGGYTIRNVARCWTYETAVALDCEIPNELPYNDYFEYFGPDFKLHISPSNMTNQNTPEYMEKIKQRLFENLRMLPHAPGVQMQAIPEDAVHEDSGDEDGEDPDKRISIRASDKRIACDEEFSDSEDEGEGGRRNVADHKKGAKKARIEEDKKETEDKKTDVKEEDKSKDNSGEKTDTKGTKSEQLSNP

| IC50 | Structure (SMILES) |
| --- | --- |
| 882 nM | C[C@H]1C=C2C=C[C@H](C)[C@H](CC[C@@H]3C[C@@H](O[Si](C)(C)C(C)(C)C)CC(=O)O3)[C@H]2[C@@H](OC(=O)NCc2ccc(-c3cn(CCCCCCC(=O)NO)nn3)cc2)C1 |
| 463 nM | C[C@H]1C=C2C=C[C@H](C)[C@H](CC[C@@H]3C[C@@H](O[Si](C)(C)C(C)(C)C)CC(=O)O3)[C@H]2[C@@H](OC(=O)Nc2ccc(-c3cn(CCCCCCC(=O)NO)nn3)cc2)C1 |
| 658 nM | C[C@H]1C=C2C=C[C@H](C)[C@H](CC[C@@H]3C[C@@H](O[Si](C)(C)C(C)(C)C)CC(=O)O3)[C@H]2[C@@H](OC(=O)NCCCCCCC(=O)NO)C1 |

What follows are compounds tested against Histone deacetylase 1 (Homo sapiens, UniProt Q13547) (assay: Inhibition of recombinant HDAC1 (unknown origin) after 10 mins by fluorimetric analysis). Conditions: not given.
Sequence of Histone deacetylase 1 (Q13547 whole entry): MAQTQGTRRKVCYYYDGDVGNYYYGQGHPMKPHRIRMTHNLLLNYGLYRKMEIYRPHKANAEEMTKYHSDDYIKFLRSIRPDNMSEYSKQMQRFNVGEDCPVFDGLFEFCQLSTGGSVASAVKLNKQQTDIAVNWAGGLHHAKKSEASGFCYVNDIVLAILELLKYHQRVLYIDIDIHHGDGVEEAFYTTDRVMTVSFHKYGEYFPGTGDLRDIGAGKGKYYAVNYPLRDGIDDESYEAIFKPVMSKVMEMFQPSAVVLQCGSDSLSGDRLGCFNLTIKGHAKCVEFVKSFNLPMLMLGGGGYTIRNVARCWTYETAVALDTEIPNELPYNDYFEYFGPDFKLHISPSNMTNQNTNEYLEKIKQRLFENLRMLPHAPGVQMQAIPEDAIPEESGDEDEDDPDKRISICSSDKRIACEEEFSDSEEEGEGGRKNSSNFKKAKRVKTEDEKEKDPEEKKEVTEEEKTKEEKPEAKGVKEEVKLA

| IC50 | Structure (SMILES) |
| --- | --- |
| 125 nM | C[C@H]1C=C2C=C[C@H](C)[C@H](CC[C@@H]3C[C@@H](O[Si](C)(C)C(C)(C)C)CC(=O)O3)[C@H]2[C@@H](OC(=O)NCc2ccc(-c3cn(CCCCCCC(=O)NO)nn3)cc2)C1 |
| 159 nM | C[C@H]1C=C2C=C[C@H](C)[C@H](CC[C@@H]3C[C@@H](O[Si](C)(C)C(C)(C)C)CC(=O)O3)[C@H]2[C@@H](OC(=O)Nc2ccc(-c3cn(CCCCCCC(=O)NO)nn3)cc2)C1 |
| 122 nM | C[C@H]1C=C2C=C[C@H](C)[C@H](CC[C@@H]3C[C@@H](O[Si](C)(C)C(C)(C)C)CC(=O)O3)[C@H]2[C@@H](OC(=O)NCCCCCCC(=O)NO)C1 |

What follows are compounds tested on A549 (assay: Selectivity index, ratio of IC50 for human HS68 cells to IC50 for human A549 cells). Conditions: not given.
Type: functional

| Structure (SMILES) | Ratio IC50 |
| --- | --- |
| CCC(C)(C)C(=O)O[C@H]1C[C@@H](C)C=C2C=C[C@H](C)[C@H](CC[C@@H]3C[C@@H](O)CC(=O)O3)[C@H]21 [SIMVASTATIN] | 1.6 |
